Test results reported in article PMC11231753 (Biofilm, 2024).
≈ marks a conversion by molar mass, not a printed value. Blank lines part the entries; values can stand above or below the compound they belong to.

Legend:
[1] = tested on: violacein production by C. violaceum 6267; experiment: Quantitative anti-QS assay: inhibition of violacein production in 96 well plates; type: cell-based, Chromobacterium violaceum
C. violaceum 6267 = experiment: MIC by broth microdilution against C. violaceum 6267; type: cell-based, Chromobacterium violaceum
How it was run: (§1)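 Strains maintained in LB (1 % peptone, 0.5 % yeast extract, 0.5 % NaCl). Broth microdilution in 96-well plates: 10⁶ CFU/mL exposed to serial two-fold dilutions of the test extract, overnight at 37 °C. MIC taken as the lowest concentration inhibiting growth. Amoxicillin-clavulanate and imipenem served as positive controls. Run in triplicate.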

[2] = tested on: Klebsiella pneumoniae, Proteus mirabilis, Pseudomonas aeruginosa, and Shigella flexineri; conditions: cited from earlier work
P. aeruginosa = conditions: cited from earlier work
P. aeruginosa PAO1 = experiment: MIC by broth microdilution against P. aeruginosa PAO1; type: cell-based, Pseudomonas aeruginosa
How it was run: as §1

[3] = tested on: P. aeruginosa PAO1 biofilm formation; experiment: Inhibition of biofilm formation; type: cell-based, Pseudomonas aeruginosa; conditions: comparison of Fig. 5A, concentration not given
How it was run: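 Biofilm grown in LB broth with 10⁵ CFU/mL PAO1 and serial dilutions of the test extract (7.81–500 μg/mL) at 37 °C overnight. Amoxicillin-clavulanate (3.9–250 μg/mL) and imipenem (0.015–0.97 μg/mL) served as reference antibiotics. Biomass was stained with crystal violet and read at 600 nm to give percent inhibition. Biofilm cells were also viewed by inverted microscope. Run in triplicate; mean ± standard deviation.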

Structure (SMILES): O=C/C=C/c1ccccc1 [Cinnamaldehyde]
Anti-QS activity (concentration inhibiting violacein production) ([1]; C. violaceum 6267): 7.81 µg/mL
percentage of inhibition (violacein production) ([1]; at the anti-QS concentration printed beside the value): 87.8 ± 2.32%
Inhibition of violacein production ([1]; ½ MIC (n-BuOH fraction 125 μg/mL; ethanolic extract 250 μg/mL)): 93.4%
MIC (C. violaceum 6267; Chromobacterium violaceum, 6267, read-out: MIC C. violaceum): 31.2 µg/mL (≈ 236 µM)
MIC C. violaceum (C. violaceum 6267; broth microdilution): 31.25 µg/mL (≈ 236 µM)

Structure (SMILES): O=c1c(O)c(-c2cc(O)c(O)c(O)c2)oc2cc(O)cc(O)c12 [myricetin]
Concentration inhibiting bacterial growth of various Gram-negative bacteria [2]: 30 µg/mL
MIC against P. aeruginosa ATCC 27853 (P. aeruginosa): 256 µg/mL (≈ 804 µM)

MIC (P. aeruginosa PAO1; Pseudomonas aeruginosa, PAO1, read-out: MIC P. aeruginosa PAO1): 31.2 µg/mL (≈ 104 µM)
MIC P. aeruginosa PAO1 (P. aeruginosa PAO1; broth microdilution, overnight 37 °C): 31.25 µg/mL (≈ 104 µM)
Structure (SMILES): C[C@@H](O)[C@H]1C(=O)N2C(C(=O)O)=C(SCCN=CN)C[C@H]12 [Imipenem, imipenem]
Antibiofilm effect, percentage of inhibition [3]: 47.24%
